High-throughput results as filed in PubChem.
Most compounds without a hit are left out; they make up all but 5.7% or so of the library.
SKKanGAS inh: inhibitors of SKKanGAS S. pyogenes growth in kanamycin (SK-promoter or general growth effect). 1.3% of 300,000 active. BacTiter-Glo, 6 h. inhibition, % at 7.5 µM;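 active = mean replicate score, as percent of positive control median, at least 50; inconclusive = mean below 50 but one replicate at or above 50; inactive = mean and every replicate below 50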;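 note: strain carries kanamycin resistance gene driven by streptokinase promoter and grows in 40 µg/ml kanamycin; loss of luminescence reflects streptokinase promoter inhibition or plain growth inhibition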
Beta cell apopt: beta cell apoptosis inhibition. INS-1E cytokine-induced death, ATP luminescence, 48 h; percent of positive-control rescue, neutral wells zero. protection from apoptosis, % (concentration not given with the values). 0.8% of 300,000 active;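 active = Every replicate reaches about 75%, or at least half do and their mean reaches it too, limit read from the data; inconclusive = At least half of replicates reach the limit but their mean does not; inactive = Under half of replicates reach the limit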;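 note: higher means more ATP so stronger rescue from cytokine killing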
CSC inhib: blocks cancer stem cells; cancer stem cell-like cells viability, luminescence; inhibition, % at 7.5 µM; 1.1% of 300,000 active; in the data active = inhibition above about 75%; inconclusive = no clear call, values can overlap the other calls; tested in HMLE shEcad cells
T cruzi repl: T. cruzi replication inhibition | T. cruzi beta-gal in NIH3T3, luminescence, 90 h | inhibition, % (concentration not given with the values) | 1.4% of 300,000 active;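 active = mean inhibition across valid replicates above about 55%, limit read from the data; inconclusive = mean below that limit but half or more replicates reach it; inactive = mean below it, under half of replicates reach it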;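 note: signal also drops with host cell toxicity which is not excluded here; higher percent means less beta-gal luminescence so fewer parasites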
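Material: NIH/3T3 host cells with β-galactosidase reporter T. cruzi; Input: 5,000 host fibroblasts per well; Medium: DMEM, 2% fetal bovine serum; Compound: 50 nL DMSO compound solution per well; Schedule: 3 h host attachment, then at least 90 h co-culture; Detection: luminescent β-galactosidase signal after 60 min lysis.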
Calb FLC: affects C. albicans growth with fluconazole; C. albicans CaCi-2 (fluconazole-resistant clinical isolate) + fluconazole, Alamar Blue growth, 48 h; 0.57% of 300,000 active; growth inhibition, % (no concentration beside the values);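 active = growth inhibition above about 58% in most replicates, limit read from the data, passing the limit was not always enough; inconclusive = exactly half the replicates above a set limit; inactive = most replicates below a set limit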;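 note: all wells also contain fluconazole at 8 µg/ml as a sub-toxic cotreatment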
Mdm2-MdmX inh: human Mdm2/MdmX binding inhibition; O15151+Q00987; SaOS-2 split-luciferase Mdm2/MdmX complementation, luminescence; inhibition, % at 8 µM; 3% of 330,000 active; AID 485346;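 active = inhibition of at least 50% at 8 µM in the primary screen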
Target sequence (O15151 whole entry, looked up): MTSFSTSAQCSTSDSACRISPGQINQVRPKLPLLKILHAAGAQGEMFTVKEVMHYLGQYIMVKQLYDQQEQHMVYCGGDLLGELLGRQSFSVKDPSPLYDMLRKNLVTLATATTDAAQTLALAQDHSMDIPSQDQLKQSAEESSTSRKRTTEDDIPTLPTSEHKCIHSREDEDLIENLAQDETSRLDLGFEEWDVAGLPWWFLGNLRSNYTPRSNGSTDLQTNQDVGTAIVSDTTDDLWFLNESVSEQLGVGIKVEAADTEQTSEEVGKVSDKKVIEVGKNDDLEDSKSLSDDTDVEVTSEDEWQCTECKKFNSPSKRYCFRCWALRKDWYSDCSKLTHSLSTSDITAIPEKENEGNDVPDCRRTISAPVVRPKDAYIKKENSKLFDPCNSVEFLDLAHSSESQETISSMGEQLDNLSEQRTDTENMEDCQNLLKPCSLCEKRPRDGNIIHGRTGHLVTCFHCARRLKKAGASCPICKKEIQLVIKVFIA
Target sequence (Q00987 whole entry, looked up): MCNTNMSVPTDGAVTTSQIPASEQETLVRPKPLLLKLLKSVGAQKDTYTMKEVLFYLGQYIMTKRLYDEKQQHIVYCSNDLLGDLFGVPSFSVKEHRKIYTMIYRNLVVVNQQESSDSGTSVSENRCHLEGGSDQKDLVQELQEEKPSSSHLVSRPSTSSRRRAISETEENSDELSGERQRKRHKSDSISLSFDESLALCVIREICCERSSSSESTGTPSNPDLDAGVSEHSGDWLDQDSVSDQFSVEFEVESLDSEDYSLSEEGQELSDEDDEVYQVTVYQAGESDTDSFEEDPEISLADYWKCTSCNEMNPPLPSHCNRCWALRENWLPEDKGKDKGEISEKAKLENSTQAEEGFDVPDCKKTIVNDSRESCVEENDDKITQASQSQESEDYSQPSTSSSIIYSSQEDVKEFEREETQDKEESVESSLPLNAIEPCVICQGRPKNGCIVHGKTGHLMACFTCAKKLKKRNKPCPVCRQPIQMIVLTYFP
Mdm2-MdmX conf: confirmation of human Mdm2/MdmX interaction inhibitors; shares compounds with Mdm2-MdmX inh; Mdm2-MdmX binding, luminescent assay; inhibition, % at 8 µM; 55% of 10,000 active; in the data active = inhibition above about 40%
Full FLuc ctr: inhibits full-length luciferase, flagging false Mdm2/MdmX hits; inhibition, % at 8 µM; SaOS-2 full-length luciferase counterscreen, luminescence; 77% of 6,200 active; shares compounds with Mdm2-MdmX inh;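 active = mean inhibition at 8 µM reaching about 37%, which flags the compound as non-specific, limit read from the data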;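 note: p53-null SaOS-2 cells with luciferase driven by a doxycycline-inducible promoter; compound on cells about two nights before reading with doxycycline added after day one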
Numbers stand for hits; . = inactive; ? = inconclusive; / = not tested or not shown; ! = not active in a repeat.

SMILES | SKKanGAS inh | Beta cell apopt | CSC inhib | T cruzi repl | Calb FLC | Mdm2-MdmX inh | Mdm2-MdmX conf | Full FLuc ctr
COc1ccc(Br)cc1S(=O)(=O)N1CCCC1 | . | . | . | . | . | . | / | /
O=[N+]([O-])c1cccc(NC(=S)Nc2nc(-c3ccccc3Cl)cs2)c1 | ? | . | 86 | . | . | 96 | 85 | 63
CCNc1cc(N2CCCC2)ccc1[N+](=O)[O-] | . | . | . | . | . | 51 | . | /
C[C@@H]1CN([C@H](C)CO)C(=O)Cc2cc(NS(=O)(=O)c3ccc(Cl)cc3)ccc2O[C@H]1CN(C)Cc1ccc(C(F)(F)F)cc1 | / | . | 105 | / | / | 90 | 62 | 55
CC1CCCC(NC(=O)c2ccc3c(c2)NC(=O)CS3)C1C (stereo not drawn) | . | . | . | . | . | . | / | /
COc1ccc(CNC(=O)C/C(C)=N/NC(=O)COc2ccc(C)cc2Br)cc1 | . | . | . | . | . | 57 | . | /
COC(=O)c1cn(NC(=O)c2cc([N+](=O)[O-])ccc2F)c(=O)c2ccccc12 | . | . | . | . | . | 83 | 76 | 54
COc1ccc(C2=NN(C(=O)CSc3nc(=O)n4cccc(C)c4n3)C(c3ccc(C)cc3)C2)cc1 (stereo not drawn) | . | / | . | . | . | . | / | /
Cc1nc([N+](=O)[O-])c(Br)n1CC(=O)c1ccc(Br)cc1 | . | . | . | . | ? | 63 | . | /
CCCCn1c(=O)[nH]c2nc3cc(N)ccc3nc2c1=O | / | . | . | / | / | / | / | /
CC(C)(C)OC(=O)NCc1ccc(NC(=O)c2nc[nH]c2C(=O)NCCNC(=O)c2[nH]cnc2C(=O)Nc2ccc(CNC(=O)OC(C)(C)C)cc2)cc1 | / | 81 | / | / | / | 74 | . | /
CC(C)C[C@H]1CN=C(Nc2ccccc2)N1CCCC1CCCCC1 | . | . | . | . | 77 | 50 | . | /
Cc1cc(C)c(S(=O)(=O)N/N=C/c2ccc3c(c2)OCO3)c(C)c1 | . | . | . | . | . | . | / | /
CCOc1ccc(OCCC(=O)N(CCCOC)c2c(N)n(Cc3ccccc3)c(=O)[nH]c2=O)cc1 | . | . | . | . | . | . | / | /
CCOc1cc(CNC2CCCC2)cc(Cl)c1OCc1ccc(F)cc1 | . | . | . | . | . | 58 | 44 | 80
CC(C)NC(=O)c1onc(CSc2nc3ccccc3[nH]2)c1C(=O)NC(C)C | . | . | . | . | . | . | / | /
Cc1nc(N2CCN(C)CC2)c2sc(=S)n(-c3ccccc3)c2n1 | . | . | . | . | . | . | / | /
N/C(=N\OC(=O)Nc1ccccc1)c1ncc(C(F)(F)F)cc1Cl | . | . | . | . | . | 51.0 | . | /
Cc1cc(OCC(=O)Nc2ccccc2N2CCOCC2)c(C(C)C)cc1Cl | / | . | . | / | / | . | / | /
CN(C)CCCNC(=O)c1ccc(-c2cc(O)c3ncccc3c2)cc1 | / | . | / | / | / | 55 | . | 55
COc1ccc(C2NC(=O)NC3=C2CCc2ccccc23)cc1 (stereo not drawn) | . | . | . | / | . | 54.7 | 45.9 | 83.0
CCC1(c2ccccc2)NC(=O)N(CC(=O)Nc2cc(S(=O)(=O)N3CCCCC3)ccc2OC(C)C)C1=O (stereo not drawn) | . | . | . | . | . | . | / | /
CN=C(Nc1cccnc1)c1ccccc1 | . | . | . | . | . | . | / | /
CC(=O)c1ccc(OCc2cc(C(=O)NCCn3nc(C)cc3C)no2)cc1 | . | . | . | . | . | . | / | /
CCOC(=O)c1c(C)n(-c2ccc(C)cc2)c2ccc(OCC(O)CNCC3CCCO3)cc12 (stereo not drawn) | . | . | 118 | 64 | . | 78 | 42 | 62
SMILES | SKKanGAS inh | Beta cell apopt | CSC inhib | T cruzi repl | Calb FLC | Mdm2-MdmX inh | Mdm2-MdmX conf | Full FLuc ctr
Cc1ccc(/C=N/NC(=O)c2nnn(-c3nonc3N)c2CNc2ccccc2)cc1 | . | . | . | . | . | . | / | /
COc1cc(-c2cccc([C@H]3[C@@H]4C=CC[C@@H](C)[C@@H]4C(=O)N3Cc3ccccc3)c2)cc(OC)c1OC | / | / | / | / | / | 83 | . | /
CN(NC(=O)c1cccc(Cl)c1)c1nc(-c2ccccc2)nnc1C(F)(F)F | . | . | . | / | . | 58.8 | 56.6 | 53.4
CCN(Cc1nc2cc(Cl)ccc2c(=O)[nH]1)C(=O)c1nn(C)c(=O)c2ccccc12 | / | . | / | / | / | . | / | /
COc1ccc(/C=N/Nc2cc(C)nc(-n3nc(C)cc3C)n2)cc1 | . | 90.0 | . | . | . | 53.7 | 40.2 | 51.7
O=C(O)c1ccc(N=c2oc3cc(O)ccc3cc2C(=O)NCc2ccccc2)cc1 | . | . | . | . | . | . | / | /
Cc1ccc(S(=O)(=O)N(C)C[C@H]2Oc3c(NC(=O)Nc4cccc5ccccc45)cccc3C(=O)N([C@@H](C)CO)C[C@@H]2C)cc1 | / | / | / | / | / | 60 | . | 47
Oc1ccc(/C=N/N(c2ccccc2)c2ccccc2)cc1O | . | . | . | . | . | . | / | /
CCN1CCN(Cc2ccc(NC(=O)c3ccc(C)c(NC(=O)N4CCNC4=O)c3)cc2C(F)(F)F)CC1 | . | . | . | . | . | 59 | 40! | 83
O=C(Nc1ccc(F)cc1F)c1ccccc1NC(=O)C1CC=CCC1C(=O)O (stereo not drawn) | . | . | . | . | . | . | / | /
Cc1ccc(C)c(N2CCN(c3ncccc3[N+](=O)[O-])CC2)c1 | . | . | . | . | . | 72.7 | . | /
COCCCNC(=S)N/N=C/c1ccc(O)cc1O | . | . | . | . | . | . | / | /
COc1ccc(NC(=O)NCCCCc2ccccc2)cc1 | / | . | . | / | . | . | / | /
COc1cc(OC)cc(-c2c(-c3cccs3)c3cc(-c4ccc(C(N)=O)cc4)ccc3n2C)c1 | / | . | / | / | / | 85.5 | . | /
O=C(Nc1ccccc1N1CCOCC1)c1cc(-c2ccncc2)nc2ccccc12 | . | . | . | . | . | 55.3 | . | 81.8
COc1ccc(C#Cc2c(-c3ccsc3)oc3ccc(N4CCOCC4)cc23)cc1 | . | . | . | . | . | . | / | /
COC(=O)Nc1nc2ccc(C(=O)c3cccs3)cc2[nH]1 | . | / | . | . | . | 53 | 57 | 126
COc1ccc2c(-c3ccc(S(N)(=O)=O)cc3)c(-c3ccc(S(C)(=O)=O)cc3)sc2c1 | / | / | / | / | / | 67 | . | /
O=[N+]([O-])c1cccc2c1ccc1ncccc12 | . | . | . | . | . | 56 | . | /
O=C(COC(=O)CCC(=O)N1CCOCC1)Nc1ccc(Br)cc1Br | / | . | . | / | / | . | / | /
CC(C)N(C(=O)[C@H]1C[C@H](CC(=O)NCCCn2ccnc2)C(=O)N2CCc3c([nH]c4cc(CCC(=O)N(C)C)ccc34)[C@]12C)C(C)C | / | / | / | / | / | . | / | /
c1ccc(-c2noc(-c3ccc4c(c3)OCO4)n2)nc1 | 76.4 | . | 95.1 | . | . | 83.0 | 85.6 | .
COC(=O)c1c(C)[nH]c(-c2csc(N)n2)c1C | . | . | . | . | . | 65.4 | 61.0 | 85.2
CN1C[C@@H]2C(c3ccccc3)C3(c4ccc(C#N)cc4)CC2(C3)[C@H]1c1ccccc1 (stereo partly drawn) | . | . | . | . | . | . | / | /
